Molecules are shown by their SMILES. Activity calls are given as the source filed them. No cut-off for these calls is given here.

Data set [1] concerns Human alphaherpesvirus 1. As to the kind of experiment: Inhibitory activity against HSV-1 in vero cells. In kind it is functional, herpes simplex virus. Particulars: Human alphaherpesvirus 1, Vero; read-out: ED50 (the source's name). In short, it runs like this: (§1)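 Plaque-elimination assay. Cells were infected with 50–100 PFU of HSV-1 (KOS) or HSV-2 (186 or plaque-purified 186 stocks, 333, G) and adsorbed for 1 h, then overlaid with 0.5% FCS medium ± compound, in duplicate. After 2 days, wells were crystal-violet stained and plaques counted by eye; ED50 was taken from a sigmoidal nonlinear fit.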

Data set [2] has as its system Vero. The data set is described as follows: In vitro cytotoxic concentration in vero cells. In kind it is functional. Particulars: Chlorocebus sabaeus. The method, boiled down:
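Vero cell replication was measured by sulforhodamine B dye binding after 2 days of continuous compound exposure. CC50 is the concentration giving 50% inhibition relative to untreated control, calculated by nonlinear regression with a sigmoidal fit to dose-response data.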

Data set [3] concerns Human alphaherpesvirus 2. As to the kind of experiment: Inhibitory activity against HSV-2 in vero cells. The format is functional, herpes simplex virus. The following applies: Human alphaherpesvirus 2, Vero; read-out: ED50 (the source's name). In short, it runs like this: as §1
Data set [4] in a line: Therapeutic index (vero CC50/ED50) against HSV-2. The following applies: herpes simplex virus, Vero cells; read-out: TI. In short, it runs like this: (§2)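 Selectivity (TI) was calculated as Vero CC50 (SRB assay, 2 days continuous treatment) divided by plaque-reduction ED50 against the given HSV strain in Vero cells, using 50–100 PFU inoculum and a 2-day incubation.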
A short description of data set [5]: Therapeutic index (vero CC50/ED50) against HSV-1. The following applies: herpes simplex virus, Vero cells; read-out: TI. In short, it runs like this:
as §2

Data set [6] can be described thus: Therapeutic index (vero CC50/ED50) against HSV-2; NA= not active. Particulars: herpes simplex virus. In short, it runs like this: as §2
Data set [7] concerns Human alphaherpesvirus 2. The data set is described as follows: Inhibitory activity against HSV-2 in vero cells; NA= not active. Particulars: herpes simplex virus. In kind it is functional, organism-based. The method, boiled down: as §1
Data set [8] deals with Human alphaherpesvirus 1. The data set is described as follows: Inhibitory activity against HSV-1 in vero cells; NA= not active at 100 uM. In kind it is functional, organism-based. The following applies: herpes simplex virus. The method, boiled down:
as §1

Data set [9] deals with Human alphaherpesvirus 1. As to the kind of experiment: Inhibitory activity against HSV-1 in vero cells; NA= not active. In kind it is functional, organism-based. The following applies: herpes simplex virus. In short, it runs like this: as §1
Data set [10] deals with Human alphaherpesvirus 2. As to the kind of experiment: Inhibitory activity against HSV-2 in vero cells; NA= not active, at 50 uM no toxicity. The format is functional, organism-based. Particulars: herpes simplex virus. The method, boiled down:
as §1

Data set [11] has as its system herpes simplex virus. The data set is described as follows: Anti-HSV activity against HSV-2 (G) strain. In kind it is functional. In short, it runs like this:
as §1

The test system of data set [12] is herpes simplex virus. The data set is described as follows: Anti-HSV activity against HSV-2 (186) strain. The format is functional. The method, boiled down:
as §1

Data set [13] concerns herpes simplex virus. The data set is described as follows: Anti-HSV activity against HSV-2 (333) strain. In kind it is functional. The method, boiled down: as §1
Data set [14] in a line: Therapeutic index against HSV-1 (KOS). The following applies: herpes simplex virus; read-out: TI. The method, boiled down:
as §2

A short description of data set [15]: Therapeutic index against HSV-2 (186, c4). The following applies: herpes simplex virus; read-out: TI. The method, boiled down: as §2
In data set [16] the test system is herpes simplex virus. As to the kind of experiment: Anti-HSV activity against HSV-2 (186, c4) strain. In kind it is functional. The method, boiled down: as §1
Data set [17] deals with herpes simplex virus. The data set is described as follows: Anti-HSV activity against HSV-2 (186, c2) strain. In kind it is functional. In short, it runs like this: as §1
The nature of data set [18]: Therapeutic index against HSV-2 (G). Particulars: herpes simplex virus; read-out: TI. The method, boiled down: as §2
Data set [19] is described as follows: Therapeutic index against HSV-2 (186, c2). The following applies: herpes simplex virus; read-out: TI. In short, it runs like this:
as §2

Data set [20] can be described thus: Therapeutic index against HSV-2 (333). The following applies: herpes simplex virus; read-out: TI. In short, it runs like this: as §2
In data set [21] the test system is herpes simplex virus. The data set is described as follows: Anti-HSV activity against HSV-1 (KOS) strain. In kind it is functional. The method, boiled down:
as §1

In the case of `Oc1cc(O)c2c(O)c3cc(Cl)cc(Cl)c3nc2c1`, the figures for the EC50 in data set [1] and in data set [3] were 12 µM and 20 µM, respectively. This molecule displayed a CC50 in data set [2] of more than 100 µM. Also, the figures for the selectivity ratio in data set [4] and in data set [5] were more than 8.3 and more than 5, respectively.

In the case of `O=c1c2ccc(Cl)cc2[nH]c2cc(O)cc(O)c12`, the EC50 in [1] came out at 10 µM. Also, the TI result in data set [6] is on record as “Not Active”. In data set [2], this molecule displayed a CC50 of 29 µM. For the same molecule, the selectivity ratio in data set [5] turned out to be 3.

In [2], `COc1cc(O)c2c(O)c3cccc(OC)c3nc2c1` had a CC50 of more than 50 µM. For the same molecule, the EC50 in [3] is more than 50 µM.

Turning to `Cc1cccc2nc3cc(O)cc(O)c3c(O)c12`, in data set [1], the EC50 was determined as 44 µM. Besides, the CC50 in [2] was determined as 60 µM. In addition, in [5], the selectivity ratio was determined as 1.4.

For the molecule `COc1cc(O)c2c(=O)c3cccc(Cl)c3[nH]c2c1`, the EC50 in [1] is more than 50 µM. Moreover, the ED50 result in data set [7] was “inactive”. For the same molecule, the CC50 in data set [2] is more than 100 µM.

With `COc1cc(O)c2c(O)c3cc(OC)ccc3nc2c1`, the CC50 in [2] is more than 50 µM. In data set [3], the EC50 is more than 10 µM.

Take `O=c1c2c(O)cc(O)cc2[nH]c2cccc(Cl)c12`: the EC50 in data set [1] worked out at 10 µM. Moreover, the CC50 in data set [2] was determined as 70 µM. Also, the selectivity ratio in [5] is 7.

`COc1cc(O)c2c(O)c3cc(O)ccc3nc2c1` displayed a CC50 in data set [2] of 25 µM. The EC50 in data set [3] is less than 10 µM.

In the case of `O=c1c2cccc(Cl)c2[nH]c2cc(O)cc(O)c12`, the values for the EC50 in [1] and in data set [3] were 4 µM and more than 30 µM, respectively. In addition, the TI entry in data set [6] is “Not Active”. In data set [2], the CC50 came to 60 µM. Besides, in [5], the selectivity ratio was 13.

For `COc1cc(O)c2c(=O)c3cccc(Cl)c3n(C)c2c1`, the EC50 in data set [1] was more than 100 µM; in [3] it was more than 50 µM. For the same molecule, the cytotoxic concentration (CC50) in data set [2] is more than 100 µM.

In the case of `O=c1c2cc(Cl)ccc2[nH]c2cc(O)cc(O)c12`, the figures for the EC50 in data set [1] and in [3] were 16 µM and 15 µM, respectively. The molecule further registered a 50% cytotoxic concentration (CC50) in data set [2] of 52 µM. Moreover, the selectivity ratio in [4] and in data set [5] was 3.5 throughout.

As for `Cc1cccc2c(O)c3c(O)cc(O)cc3nc12`, the figures for the EC50 in data set [1] and in [3] were 8 µM and 15 µM, respectively. In data set [2], this molecule showed a CC50 of 32 µM. The selectivity ratio amounted to 2.1 in data set [4] and 4 in data set [5].

`O=c1c2cccc(Cl)c2[nH]c2cc3ccccc3c(O)c12`: in data set [8], the ED50 result is “inactive”. This molecule displayed a half-maximal cytotoxic concentration (CC50) in [2] of more than 100 µM.

With `Cc1cc(O)c2c(=O)c3cccc(Cl)c3[nH]c2c1`, the ED50 result in [7] and in [9] was “inactive” each time. This molecule had a CC50 in data set [2] of 13 µM.

Consider `Oc1cc(O)c2c(O)c3cc(O)ccc3nc2c1`, for which the EC50 in data set [1] worked out at 15 µM. The molecule further displayed a CC50 in [2] of 40 µM. Besides, the selectivity ratio in data set [5] came out at 2.7.

In the case of `O=c1c2ccccc2[nH]c2cc(O)cc(O)c12`, in [1], the EC50 amounted to 45 µM. For the same molecule, the CC50 in [2] is 68 µM. Moreover, in data set [5], the selectivity ratio is 1.5.

As to `Cn1c2cc(O)cc(O)c2c(=O)c2cccc(Cl)c21`, the figures for the EC50 in data set [1] and in data set [3] were more than 50 µM and more than 30 µM, respectively. The CC50 in data set [2] came to 50 µM.

For the molecule `COc1cc(O)c2c(O)c3cccnc3nc2c1`, the ED50 entry in data set [10] is “inactive”. Moreover, the 50% cytotoxic concentration (CC50) in data set [2] came out at 5.5 µM.

As for `O=C(O)CP(=O)(O)O` [FOSFONET], in data set [1], the EC50 stood at 240 µM. In data set [2], this molecule came in with a CC50 of 3500 µM. Besides, the selectivity ratio in [5] is 29.

Turning to `COc1cccc2c(O)c3c(O)cc(O)cc3nc12`, the ED50 in data set [11] came out at 0.5 µM; in data set [12], 0.6 µM; in data set [13] it was 0.7 µM; in data set [16], 1.2 µM; in data set [17], 0.6 µM; in data set [21], 2.2 µM. Also, the results for the EC50 in [1] and in data set [3] were 2.2 µM and 0.6 µM, respectively. For the same molecule, the selectivity ratio worked out at 14 in data set [14]; 25 in data set [15]; 60 in data set [18]; 50 in data set [19]; 43 in [20]; 50 in data set [4]. Besides, the selectivity ratio in data set [5] came to 13. In data set [2], this molecule displayed a CC50 of 30 µM.

As to `Nc1nc2c(ncn2COCCO)c(=O)[nH]1` [ACYCLOVIR], the EC50 amounted to 0.5 µM in data set [1] and 2.5 µM in data set [3]. For the same molecule, the CC50 in [2] is more than 400 µM. The selectivity ratio in [4] is more than 160; in data set [5] it was more than 800.

The values above are taken from ChEMBL document CHEMBL1145894, “Anti-herpes simplex virus activity of substituted 1-hydroxyacridones” (J Med Chem, 2003).
